Measurements: ChEMBL document CHEMBL2311405, “Synthesis and biological evaluation of indenoisoquinolines that inhibit both tyrosyl-DNA phosphodiesterase I (Tdp1) and topoisomerase I (Top1)” (J Med Chem, 2013)
The source made the active and inactive calls. The calls are words filed in the database; no cut-off is given here.

Legend:
SF-539 = test: Growth inhibition of human SF539 cells; assay type: functional
How it was run: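 Human cancer cell line panel, compounds tested at concentrations up to 10 μM. GI50 per cell line is the mean of two determinations where a standard error is given, otherwise from one determination.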

SN12C = test: Growth inhibition of human SN12C cells; assay type: functional
UACC-62 = test: Growth inhibition of human UACC62 cells; assay type: functional
HOP-62 = test: Growth inhibition of human HOP62 cells; assay type: functional
HCT-116 = test: Growth inhibition of human HCT116 cells; assay type: functional
[1] = molecular target: T1, DNA topoisomerase 1 (Homo sapiens) (UniProt P11387); test: Inhibition of recombinant Top1 (unknown origin) using 3'-[32P]-end-labeled 117 bp oligonucleotide as substrate after 20 mins by SDS-PAGE analysis relative to 1 uM camptothecin
T1 sequence (whole entry): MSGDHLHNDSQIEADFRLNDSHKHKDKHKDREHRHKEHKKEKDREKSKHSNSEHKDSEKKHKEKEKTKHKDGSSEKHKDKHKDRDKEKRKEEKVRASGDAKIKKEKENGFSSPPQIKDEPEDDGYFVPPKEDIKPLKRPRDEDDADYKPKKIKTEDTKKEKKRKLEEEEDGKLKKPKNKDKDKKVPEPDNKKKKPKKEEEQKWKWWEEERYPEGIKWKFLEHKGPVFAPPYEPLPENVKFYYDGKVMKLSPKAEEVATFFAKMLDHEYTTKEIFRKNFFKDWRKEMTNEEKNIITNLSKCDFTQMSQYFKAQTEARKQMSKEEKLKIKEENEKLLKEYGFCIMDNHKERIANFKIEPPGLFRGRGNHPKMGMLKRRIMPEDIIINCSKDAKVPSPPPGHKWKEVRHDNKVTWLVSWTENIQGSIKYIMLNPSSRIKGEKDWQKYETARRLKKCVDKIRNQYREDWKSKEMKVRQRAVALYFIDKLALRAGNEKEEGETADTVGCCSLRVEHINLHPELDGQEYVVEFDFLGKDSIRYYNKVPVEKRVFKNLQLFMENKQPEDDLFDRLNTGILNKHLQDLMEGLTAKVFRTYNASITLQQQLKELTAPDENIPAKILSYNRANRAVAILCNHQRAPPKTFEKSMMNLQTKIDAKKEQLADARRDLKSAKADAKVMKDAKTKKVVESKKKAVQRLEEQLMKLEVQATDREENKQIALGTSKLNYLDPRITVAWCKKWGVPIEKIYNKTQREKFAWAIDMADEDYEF

Row | GI50 (HCT-116) [nM] | inhibition [1] | SMILES | GI50 (SF-539) [nM] | GI50 (SN12C) [nM] | GI50 (UACC-62) [nM] | GI50 (HOP-62) [nM]
1 | < 10 | Active | COc1ccc2c(c1)C(=O)c1c-2n(CCCN)c(=O)c2cc([N+](=O)[O-])ccc12 | < 10 | < 10 | < 10 | < 10
2 | – | Active | COc1cccc2c1-c1c(c3ccc([N+](=O)[O-])cc3c(=O)n1CCCN)C2=O | – | – | – | –
